The text below walks through data of ChEMBL document CHEMBL1139414, “Conformationally constrained analogues of diacylglycerol. 29. Cells sort diacylglycerol-lactone chemical zip codes to produce diverse and selective biological activities” (J Med Chem, 2008).

For assay [1], the target named is Protein kinase C alpha type (Mus musculus, UniProt P20444). The assay is described as follows: Displacement of [3H]PDBu form mouse PKCalpha by scintillation counting. A digest of the protocol: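 Partially purified mouse PKCα; competition with [³H]PDBU. ID50 obtained by fitting a sigmoidal competition curve and converted to Ki = ID50/(1+L/Kd). Pure compounds tested at 6–7 concentrations; crude library compounds at a single 1 μM concentration. Triplicates per concentration, at least three experiments; mean ± SEM.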

Assay [2] addresses T1, Ras guanyl-releasing protein 3 (Homo sapiens, UniProt Q8IV61).
T1 sequence (Q8IV61 whole entry): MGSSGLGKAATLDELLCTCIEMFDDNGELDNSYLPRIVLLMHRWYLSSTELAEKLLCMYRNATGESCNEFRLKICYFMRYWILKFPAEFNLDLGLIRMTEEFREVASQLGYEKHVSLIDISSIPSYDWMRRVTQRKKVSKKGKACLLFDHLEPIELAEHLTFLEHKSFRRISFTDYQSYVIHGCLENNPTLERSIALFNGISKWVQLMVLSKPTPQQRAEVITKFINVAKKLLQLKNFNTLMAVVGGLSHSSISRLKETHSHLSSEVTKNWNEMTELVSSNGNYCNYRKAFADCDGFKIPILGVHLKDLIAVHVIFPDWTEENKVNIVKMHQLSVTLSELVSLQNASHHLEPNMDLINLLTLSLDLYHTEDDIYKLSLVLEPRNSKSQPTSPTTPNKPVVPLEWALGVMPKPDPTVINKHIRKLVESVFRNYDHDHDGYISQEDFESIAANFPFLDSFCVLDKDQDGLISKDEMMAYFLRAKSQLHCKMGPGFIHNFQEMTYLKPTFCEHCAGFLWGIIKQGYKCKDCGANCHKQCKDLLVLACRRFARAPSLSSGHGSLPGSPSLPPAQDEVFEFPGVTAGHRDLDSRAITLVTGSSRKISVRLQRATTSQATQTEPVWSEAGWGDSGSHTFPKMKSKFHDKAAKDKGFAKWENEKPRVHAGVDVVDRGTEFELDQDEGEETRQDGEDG
The assay can be described thus: Binding affinity to RasGRP3.

The next assay relates to NK92. The assay can be described thus: Induction of IFN-gamma production in human NK92 cells at 1 ug/mL after 6 hrs by ELISA. The format is functional, cell-based. Put shortly: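 NK92 cells (10⁶ cells/mL) in RPMI with 10% FCS, glutamine and Pen/Strep at 37 °C for 6 h with derivative (1 μg/mL) alone or with IL12 (100 u/10⁶ cells), in duplicate wells. IFN-γ in supernatants by ELISA.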

In assay [3] the target is Transcription factor Jun (Mus musculus) (UniProt P05627). The assay is described as follows: Activation of AP1 expressed in BALB/c mouse JB6 cells coexpressing luciferase reportet gene at 100 ng/mL after 18 hrs relative to 12-O-tetradecanoylphorbol-13-O-acetate. Format: cell-based. Put shortly:
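JB6 P+ cells seeded at 10⁴, transfected with 4x AP-1 luciferase reporter (0.2 μg DNA) using a 3:1 lipid reagent ratio; on day 3 treated with DMSO, TPA (10 ng/mL) or DAG-lactone (100 ng/mL); luciferase read 18 h later. Values normalized to TPA-induced activity; average of 6 independent assays.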

In assay [4] the test system is LNCaP. The assay is described as follows: Induction of apoptosis in human LnCAP cells pretreated at 20 uM for 16 hrs followed by 20 Gy radiation assessed after 24 hrs post radiation by fluorescence microscopy. The format is functional, cell-based. A digest of the protocol: (§1)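 LNCaP cells in RPMI-1640 with 0.2% human albumin replacing FCS from 24 h before the experiment; pretreated 16 h with compound (10 or 20 μM), then 20 Gy irradiation. Fixed 24 h post radiation, stained with bis-benzimide and scored by fluorescence microscopy; cells with ≥3 apoptotic bodies counted apoptotic. Average of two experiments ± SD.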

Assay [5] concerns LNCaP. The assay is described as follows: Induction of apoptosis in human LnCAP cells pretreated at 10 uM for 16 hrs followed by 20 Gy radiation assessed after 24 hrs post radiation by fluorescence microscopy. The format is functional, cell-based. A digest of the protocol:
as §1

The test system of assay [6] is LNCaP. The assay can be described thus: Antitumor activity against human LnCAP cells transplanted in Swiss nude mouse assessed as inhibition of tumor growth at 12 mg/kg, ip administered daily 16 hrs prior to 10 Gy radiation during first week followed by 2 injections at 48 hrs intervals during second week assessed after 8 weeks by radioimmunoassay. Format: functional, organism-based. On the set-up: dose 12 mg/kg. Put shortly:
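Male Swiss nude mice (8–10 weeks) implanted orthotopically in prostate with 3.0×10⁶ LNCaP cells; used when serum PSA was 5.0–15.0 ng/mL. Drug 12 mg/kg i.p. in DMSO, 16 h before each 1 Gy local pelvic fraction (daily, Mon–Fri, total 10 Gy) in week 1, then two injections 48 h apart in week 2. Serum PSA by radioimmunoassay through week 8; mean per group.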

The test system of assay [7] is LNCaP. The assay can be described thus: Antitumor activity against human LnCAP cells transplanted in Swiss nude mouse assessed as reduction in ataxia telengiectasia mutated gene level at 12 mg/kg, ip administered as 2 injections at 24 hrs intervals assessed after 8 weeks by radioimmunoassay. Format: functional, organism-based. More on the design: dose 12 mg/kg. Particulars: in the assay text read “48 hrs after first injection” for “after 8 weeks”. Put shortly:
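Orthotopic LNCaP prostate tumors (~100 mm³) in Swiss nude mice; 12 mg/kg i.p., two injections 24 h apart, prostate resected 48 h after first injection. ATM measured in tumor extracts relative to vehicle control.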

The test system of a further assay is MCF-10A. The assay is described as follows: Induction of human MCF10A cell motility at 10 uM after 20 hrs by photomicroscopy relative to diacylglycerol-lactone. Format: functional, cell-based. Put shortly:
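MCF-10A cells seeded in a small circular area through a 10-hole manifold; at manifold removal, compound added to a final 10 μM (vehicle 1% v/v DMSO), 37 °C, 5% CO₂. Radial spread imaged over 20 h; radius in microns expressed as a ratio to the radius from the DAG-lactone positive control. Triplicate measurements.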

Assay [8] has as its system CHO. The assay can be described thus: Translocation of GFP-tagged PKCbeta from cytosol to membrane compartment of CHO cells. Format: functional, cell-based. A digest of the protocol:
(§2)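 GFP-tagged PKC isoforms overexpressed in CHO cells; live-cell localization followed by confocal microscopy before and after ligand (300 nM). Representative of 2 (PKCβ, ε) or 3 (PKCα, δ) independent experiments.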

Assay [9] relates to CHO. The assay can be described thus: Translocation of GFP-tagged PKCalpha from cytosol to membrane compartment of CHO cells by confocal microscopy.
Assay [10] relates to CHO. The assay can be described thus: Translocation of GFP-tagged mouse PKCdelta from cytosol to membrane compartment of CHO cells by confocal microscopy. Format: functional, cell-based. Particulars: Cricetulus griseus. A digest of the protocol:
as §2

Assay [11] has as its system CHO. The assay can be described thus: Translocation of GFP-tagged PKCepsilon from cytosol to membrane compartment of CHO cells by confocal microscopy.
The nature of assay [12]: Selectivity ratio of Ki for mouse PKCalpha to Ki for RasGRP3.

Active and inactive are the calls of the source. No cut-off for these calls is given here.

Chain of Transcription factor Jun (Mus musculus) (P05627 whole entry): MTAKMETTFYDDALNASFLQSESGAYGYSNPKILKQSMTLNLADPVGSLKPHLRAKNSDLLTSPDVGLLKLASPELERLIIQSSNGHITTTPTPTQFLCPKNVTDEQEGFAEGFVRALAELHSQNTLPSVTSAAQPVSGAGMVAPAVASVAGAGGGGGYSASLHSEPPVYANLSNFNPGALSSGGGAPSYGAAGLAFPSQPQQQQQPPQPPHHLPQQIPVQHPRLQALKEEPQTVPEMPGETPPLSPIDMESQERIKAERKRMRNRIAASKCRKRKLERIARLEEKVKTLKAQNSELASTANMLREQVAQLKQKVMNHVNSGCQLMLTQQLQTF

Take `CN(C)c1cccc(C(=O)OCC2(CO)C/C(=C\c3ccc([N+](=O)[O-])cc3)C(=O)O2)c1` (racemic): the Ki in [1] worked out at 0.0318 µM; in [2], 0.0023 µM.
Consider `CN(C)c1ccccc1C(=O)OCC1(CO)C/C(=C\c2ccccc2[N+](=O)[O-])C(=O)O1` (racemic), for which the inhibitory constant (Ki) was 0.134 µM in assay [1] and 0.0094 µM in assay [2].
With `CN(C)c1cccc(C(=O)OCC2(CO)C/C(=C\c3cccc([N+](=O)[O-])c3)C(=O)O2)c1` (racemic), the Ki in assay [1] turned out to be 0.063 µM; in assay [2] it was 0.0053 µM.
Take `CN(C)c1ccccc1C(=O)OCC1(CO)C/C(=C\c2cccc([N+](=O)[O-])c2)C(=O)O1` (racemic): the Ki in assay [1] came to 0.044 µM; in assay [2] it was 0.0039 µM.
Turning to `CN(C)c1ccc(C(=O)OCC2(CO)C/C(=C\c3cccc([N+](=O)[O-])c3)C(=O)O2)cc1` (racemic), the figures for the Ki in [1] and in assay [2] were 0.0724 µM and 0.008 µM, respectively.
For the compound `CN(C)c1ccc(C(=O)OCC2(CO)C/C(=C\c3ccccc3[N+](=O)[O-])C(=O)O2)cc1` (racemic), the figures for the Ki in [1] and in assay [2] were 0.0545 µM and 0.0144 µM, respectively.
Compound `CCCCC(CC)C(=O)OCC1(CO)C/C(=C/c2ccc(Cl)c(F)c2)C(=O)O1` (racemic) displayed a Ki in assay [1] of 0.0101 µM. The outcome (in the assay with NK92; in assay [3]) was Active.
For `CN(C)c1ccccc1C(=O)OCC1(CO)C/C(=C\c2ccc([N+](=O)[O-])cc2)C(=O)O1` (racemic), the figures for the inhibition constant Ki in assay [1] and in assay [2] were 0.0385 µM and 0.0018 µM, respectively.
Turning to `CN(C)c1cccc(C(=O)OCC2(CO)C/C(=C\c3ccccc3[N+](=O)[O-])C(=O)O2)c1` (racemic), the results for the Ki in assay [1] and in assay [2] were 0.116 µM and 0.0164 µM, respectively.
For the compound `CN(C)c1ccc(/C=C2\CC(CO)(COC(=O)c3ccc(N(C)C)cc3)OC2=O)cc1` (racemic; form 1), the Ki in assay [1] was found to be 0.102 µM; in assay [2] it was 0.00468 µM.
The corresponding values for `CN(C)c1ccc(C(=O)OCC2(CO)C/C(=C\c3ccc([N+](=O)[O-])cc3)C(=O)O2)cc1` (racemic; form 1) are 0.127 µM and 0.0038 µM.
Consider `CCCC(CCC)C(=O)OCC1(CO)C/C(=C\c2ccc(C(F)(F)F)cc2)C(=O)O1` (racemic; form 1), for which the result (in the assay on LNCaP [4]; in the assay on LNCaP [5]; in the assay with LNCaP [6]; with LNCaP [7]; in the assay with NK92; in assay [3]) was Active.
In the case of `CCCC(CCC)C(=O)OCC1(CO)C/C(=C\c2ccc(F)cc2)C(=O)O1` (racemic; form 1), the outcome (in the assay with LNCaP [4]; in the assay with LNCaP [5]; in assay [3]) was Active.
For `O=C1OC(CO)(COC(=O)c2ccc([N+](=O)[O-])cc2)C/C1=C\c1ccc([N+](=O)[O-])cc1` (racemic; form 2) [listing 1 of 2 here], the Ki came out at 0.127 µM in assay [1] and 0.00222 µM in assay [2].
`CCC(C(=O)OCC1(CO)C/C(=C\c2ccc(-c3ccc(C(F)(F)F)cc3)cc2)C(=O)O1)c1ccccc1` (racemic; form 2): in the assay with MCF-10A, the outcome was Active.
Turning to `CCCCC(CC)C(=O)OCC1(CO)C/C(=C\c2ccc(Cl)c(F)c2)C(=O)O1` (racemic; form 2), the outcome (in the assay with NK92; in assay [3]) was Active.
`CCCCC(CC)C(=O)OCC1(CO)C/C(=C\c2ccc(Cl)cc2)C(=O)O1` (racemic; form 2): the result (with NK92; in assay [3]) was Active.
`CCCCC(CC)C(=O)OCC1(CO)C/C(=C\c2ccc(F)c(Br)c2)C(=O)O1` (racemic; form 2): the result in the assay with CHO [8], with CHO [9], in the assay on CHO [10], with CHO [11] and in the assay with MCF-10A was Active.
Consider `O=C1OC(CO)(COC(=O)c2ccc([N+](=O)[O-])cc2)C/C1=C\c1ccc([N+](=O)[O-])cc1` (racemic; form 2) [listing 2 of 2 here], for which the Ratio Ki in [12] came out at 57.

One may read the Ki as a measure of affinity in units of concentration, obtained from inhibition or displacement.
